The subject of one data set is SW-620. The data set can be described thus: Growth inhibition of human SW620 cells at 10 uM measured after 48 hrs by SRB assay relative to control. The data set is classed as functional. The settings on record: read-out: GI. Put shortly: (§1)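 Single-dose NCI screen at 10 μM: 48 h exposure at 37°C, 5% CO2; adherent cells fixed in cold TCA (final 10%), suspension cells in TCA (final 16%); SRB stain solubilized in 10 mM Trizma base, absorbance 515 nm; percent growth inhibition calculated relative to untreated control and time-zero plates.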

A further data set relates to HCT-116. The data set can be described thus: Growth inhibition of human HCT-116 cells at 10 uM measured after 48 hrs by SRB assay relative to control. The data set is classed as functional. To be noted: read-out: GI. Put shortly: (§2)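 NCI screen: cells seeded at […] per well and preincubated 24 h (37°C, 5% CO2). Compound stocks in DMSO, tested at a single 10 μM. Exposure 48 h. Adherent cells fixed with cold TCA (10% final), suspension cells with 16% TCA. SRB stain read at 515 nm. Percent growth inhibition reported against time-zero and untreated controls.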

Data set [1] has as its system Panel NCI-60 (60 carcinoma cell lines). The data set can be described thus: Antiproliferative activity against human NCI-60 cells assessed as growth inhibition at 10 uM measured after 48 hrs by SRB assay relative to control. The data set is classed as functional. The settings on record: read-out: GI. The procedure, abridged: as §2
In a further data set the test system is HT-29. The data set can be described thus: Growth inhibition of human HT-29 cells at 10 uM measured after 48 hrs by SRB assay relative to control. Format: functional. The settings on record: HT-29, read-out: GI. The procedure, abridged:
as §2

The subject of a further data set is NCI-H460. Put plainly: Growth inhibition of human NCI-H460 cells at 10 uM measured after 48 hrs by SRB assay relative to control. The data set is classed as functional. The settings on record: NCI-H460, read-out: GI. Put shortly:
as §2

The test system of another data set is A549. The data set can be described thus: Growth inhibition of human A549 cells at 10 uM measured after 48 hrs by SRB assay relative to control. The settings on record: A549, read-out: GI. The data set is classed as functional. The procedure, abridged:
as §2

The subject of the next data set is NCI-H322M. Put plainly: Growth inhibition of human NCI-H322M cells at 10 uM measured after 48 hrs by SRB assay relative to control. The data set is classed as functional. The settings on record: read-out: GI. Put shortly: as §2
Another data set relates to KM12. The data set can be described thus: Growth inhibition of human KM12 cells at 10 uM measured after 48 hrs by SRB assay relative to control. The settings on record: KM12, read-out: GI. The data set is classed as functional. Put shortly: as §2
In the next data set the test system is RPMI-8226. The data set can be described thus: Growth inhibition of human RPMI-8226 cells at 10 uM measured after 48 hrs by SRB assay relative to control. The data set is classed as functional. To be noted: RPMI-8226, read-out: GI. Put shortly:
as §1

Another data set relates to OVCAR-3. Put plainly: Growth inhibition of human OVCAR-3 cells at 10 uM measured after 48 hrs by SRB assay relative to control. The data set is classed as functional. The settings on record: OVCAR-3, read-out: GI. Put shortly: as §2
The subject of the next data set is MCF7. Put plainly: Growth inhibition of human MCF7 cells at 10 uM measured after 48 hrs by SRB assay relative to control. Format: functional. The settings on record: read-out: GI. Put shortly: as §2
For a further data set, the system named is UO-31. The data set can be described thus: Growth inhibition of human UO-31 cells at 10 uM measured after 48 hrs by SRB assay relative to control. Format: functional. To be noted: read-out: GI. The procedure, abridged: as §1
In a further data set the test system is ACHN. Put plainly: Growth inhibition of human ACHN cells at 10 uM measured after 48 hrs by SRB assay relative to control. The data set is classed as functional. The settings on record: read-out: GI. The procedure, abridged: as §2
In the next data set the test system is RXF 393. Put plainly: Growth inhibition of human RXF 393 cells at 10 uM measured after 48 hrs by SRB assay relative to control. Format: functional. The settings on record: read-out: GI. The procedure, abridged: as §1
A short description of data set [2]: Cytotoxicity against human PCS-800-017 cells assessed as reduction in cell viability measured after 24 hrs by MTT assay. Format: toxicity, cell-based. Put shortly: (§3)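 MTT viability with 24 h incubation in 96-well plates. Five semi-log concentrations from 0.01 to 100 μM. Formazan absorbance read at 570 nm, with 690 nm background subtracted. Run in triplicate. IC50 obtained by sigmoidal dose-response fitting. Cells are leukemia HL-60(TB) and normal lymphocytes (PCS-800-017).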

The subject of another data set is HL-60. The data set can be described thus: Cytotoxicity against human HL-60 cells assessed as reduction in cell viability measured after 24 hrs by MTT assay. The settings on record: HL-60, 24 h. Format: functional, cell-based. The procedure, abridged:
as §3

pIC50: −log10 of the molar value.

For `CCOc1cc(/C=N/Nc2nc(-c3ccc(Br)cc3)cs2)ccc1OCc1ccccc1`, the inhibition of growth at 10 µM turned out to be 76.1% in the data set on SW-620; 70.9% in the data set with HCT-116; 31.8% in data set [1]; 73.9% in the data set on HT-29; 78.6% in the data set with NCI-H460; 76.4% with A549.

In the case of `Cc1c(/C=N/Nc2nc(-c3cccc([N+](=O)[O-])c3)cs2)c(=O)n(-c2ccccc2)n1C`, in [1], the inhibition of growth at 10 µM is 16.2%.

Take `COc1cc(/C=N/Nc2nc(-c3cccc([N+](=O)[O-])c3)cs2)ccc1OCc1ccccc1`: the inhibition of growth at 10 µM in data set [1] stood at 28.8%.

As to `O=[N+]([O-])c1cccc(-c2csc(N/N=C/c3ccc4c(c3)OCO4)n2)c1`, the inhibition of growth at 10 µM in [1] turned out to be 18.2%.

As for `O=[N+]([O-])c1cc(/C=N/Nc2nc(-c3ccccc3)cs2)ccc1Cl`, the inhibition of growth at 10 µM was found to be 83.1% with NCI-H322M; 86.6% in the data set on KM12; 85.1% in the data set with RPMI-8226; 21.5% in data set [1]; 96.2% in the data set on OVCAR-3; 89.9% in the data set on MCF7.

On to `CCOc1cc(/C=N/Nc2nc(-c3ccccc3)cs2)ccc1OCc1ccccc1`, for which the inhibition of growth at 10 µM in [1] stood at 14.5%; in the data set on UO-31, 48.1%.

With `C(=N\Nc1nc(-c2ccccc2)cs1)/c1ccc(OCc2ccccc2)cc1`, the inhibition of growth at 10 µM in the data set on ACHN is 79.8%; in data set [1], 13.1%.

Turning to `COc1cc(/C=N/Nc2nc(-c3ccc(Cl)cc3)cs2)ccc1OCc1ccccc1`, the figures for the inhibition of growth at 10 µM (in [1]; in the data set with MCF7) were 16.5% and 45%, respectively.

For the molecule `CCOc1cc(/C=N/Nc2nc(-c3ccc(Cl)cc3)cs2)ccc1OCc1ccccc1`, the inhibition of growth at 10 µM in the data set on SW-620 was 76.2%; in the data set on HCT-116 it was 87.5%; in data set [1], 37.1%; with NCI-H460 it was 88.8%; in the data set with A549, 87.4%.

Take `CCOc1cc(/C=N/Nc2nc(-c3ccccc3)cs2)ccc1O`: in data set [1], the inhibition of growth at 10 µM is 36.9%.

Consider `COc1cc(/C=N/Nc2nc(-c3ccccc3)cs2)ccc1OCc1ccccc1`, for which the inhibition of growth at 10 µM in data set [1] came out at 19.1%.

Take `O=[N+]([O-])c1cccc(-c2csc(N/N=C/c3ccc(Cl)c([N+](=O)[O-])c3)n2)c1`: in [1], the inhibition of growth at 10 µM came out at 36%.

Regarding `CCOc1cc(/C=N/Nc2nc(-c3cccc([N+](=O)[O-])c3)cs2)ccc1OCc1ccccc1`, the inhibition of growth at 10 µM came to 79.2% in the data set on RXF 393 and 23.9% in data set [1].

`Cc1c(/C=N/Nc2nc(-c3ccc(Br)cc3)cs2)c(=O)n(-c2ccccc2)n1C`: the inhibition of growth at 10 µM in data set [1] was 9.82%.

Take `O=[N+]([O-])c1cccc(-c2csc(N/N=C/c3ccc(OCc4ccccc4)cc3)n2)c1`: the inhibition of growth at 10 µM in data set [1] came out at 18.5%.

`COc1cccc2c1C(=O)c1c(O)c3c(c(O)c1C2=O)C[C@@](O)(C(=O)CO)C[C@@H]3O[C@H]1C[C@H](N)[C@H](O)[C@H](C)O1` [DOXORUBICIN]: the IC50 at 24 h in data set [2] stood at 12.5 µM. In addition, the pIC50 in the data set on HL-60 was 6.35.

(Values after ChEMBL document CHEMBL6177937, “Design, synthesis, and biological evaluation of novel thiazole derivatives as PI3K/mTOR dual inhibitors” (RSC Med Chem, 2024).)
